This passage reports inhibition results from ChEMBL document CHEMBL1250448, “Inhibitor hijacking of Akt activation” (Nat Chem Biol, 2009).

Structures are written as SMILES.

As a reminder, the inhibition is the relative decrease from the control value, in per cent.

In assay [1] the target is Serine/threonine-protein kinase 4 (Homo sapiens) (UniProt Q13043). Kind of assay: Inhibition of STK4 at 1 uM in presence of 10 uM ATP by Select Screen kinase assay relative to untreated control. Summed up: (§1)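 Commercial SelectScreen profiling panel of 220 purified kinases. Each kinase was tested at a single inhibitor concentration of 1 μM, and activity was expressed as percent inhibition.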

In assay [2] the target is Tyrosine-protein kinase Mer (Homo sapiens) (UniProt Q12866). Kind of assay: Inhibition of MERTK at 1 uM in presence of 10 uM ATP by Select Screen kinase assay relative to untreated control. The essentials:
(§2)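 Single-concentration profiling at 1 μM against a panel of 220 purified kinases, run as an outsourced SelectScreen kinase profiling service. Activity is expressed as percent inhibition.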

The target of assay [3] is MAP kinase-activated protein kinase 3 (Homo sapiens) (UniProt Q16644). Kind of assay: Inhibition of MAPKAPK3 at 1 uM in presence of 10 uM ATP by Select Screen kinase assay relative to untreated control.
The target of assay [4] is cGMP-dependent protein kinase 1 (Homo sapiens) (UniProt Q13976). Kind of assay: Inhibition of PRKG1 at 1 uM in presence of 10 uM ATP by Select Screen kinase assay relative to untreated control.
Sequence of cGMP-dependent protein kinase 1 (Homo sapiens) (Q13976 whole entry): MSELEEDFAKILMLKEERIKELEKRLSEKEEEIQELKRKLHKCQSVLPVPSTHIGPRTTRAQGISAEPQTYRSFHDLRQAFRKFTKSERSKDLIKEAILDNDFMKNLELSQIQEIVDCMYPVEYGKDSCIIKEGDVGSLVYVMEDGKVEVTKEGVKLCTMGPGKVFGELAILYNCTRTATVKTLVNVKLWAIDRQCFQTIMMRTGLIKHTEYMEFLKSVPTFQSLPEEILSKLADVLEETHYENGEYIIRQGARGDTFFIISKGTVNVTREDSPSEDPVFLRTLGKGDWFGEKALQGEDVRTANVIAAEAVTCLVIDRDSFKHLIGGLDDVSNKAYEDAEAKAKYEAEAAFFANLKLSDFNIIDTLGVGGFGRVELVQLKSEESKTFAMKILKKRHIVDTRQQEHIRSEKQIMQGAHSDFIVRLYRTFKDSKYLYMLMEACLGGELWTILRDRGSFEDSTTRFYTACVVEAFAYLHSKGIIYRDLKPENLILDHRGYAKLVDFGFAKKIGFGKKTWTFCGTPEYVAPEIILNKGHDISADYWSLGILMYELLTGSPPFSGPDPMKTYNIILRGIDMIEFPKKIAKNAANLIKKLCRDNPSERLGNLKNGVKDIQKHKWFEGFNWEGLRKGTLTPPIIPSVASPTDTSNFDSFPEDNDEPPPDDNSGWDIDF
The target of assay [5] is RAC-gamma serine/threonine-protein kinase (Homo sapiens) (UniProt Q9Y243). Kind of assay: Inhibition of AKT3 at 1 uM in presence of 10 uM ATP by Select Screen kinase assay relative to untreated control. Summed up: (§3)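 Single-point screen at 1 μM against a panel of 220 purified kinases, run by Invitrogen staff as a SelectScreen profiling service. Read-out is percent inhibition of kinase activity.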
Sequence of RAC-gamma serine/threonine-protein kinase (Homo sapiens) (Q9Y243 whole entry): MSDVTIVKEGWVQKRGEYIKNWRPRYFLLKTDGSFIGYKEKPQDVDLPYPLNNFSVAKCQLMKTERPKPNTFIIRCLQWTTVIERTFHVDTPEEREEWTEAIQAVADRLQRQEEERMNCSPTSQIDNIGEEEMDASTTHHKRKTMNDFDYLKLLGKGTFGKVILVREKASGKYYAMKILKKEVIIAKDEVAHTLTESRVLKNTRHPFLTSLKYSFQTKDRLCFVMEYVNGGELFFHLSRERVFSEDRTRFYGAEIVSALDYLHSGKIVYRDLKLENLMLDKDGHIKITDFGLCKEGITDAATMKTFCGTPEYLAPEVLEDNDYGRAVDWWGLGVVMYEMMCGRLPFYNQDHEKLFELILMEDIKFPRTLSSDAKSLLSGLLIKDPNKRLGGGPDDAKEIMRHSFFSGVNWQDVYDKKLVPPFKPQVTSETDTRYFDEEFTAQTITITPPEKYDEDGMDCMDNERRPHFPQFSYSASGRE

The target of assay [6] is Dual specificity protein kinase CLK1 (Homo sapiens) (UniProt P49759). Kind of assay: Inhibition of CLK1 at 1 uM in presence of 100 uM ATP by Select Screen kinase assay relative to untreated control. Summed up: (§4)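 Part of a 220-kinase panel of purified kinases, each tested with compound at 1 μM. Percent inhibition was measured in the Invitrogen SelectScreen profiling assay.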

The target of assay [7] is Serine/threonine-protein kinase PLK2 (Homo sapiens) (UniProt Q9NYY3). Kind of assay: Inhibition of PLK2 at 1 uM in presence of 10 uM ATP by Select Screen kinase assay relative to untreated control.
In assay [8] the target is Serine/threonine-protein kinase BRSK1 (Homo sapiens) (UniProt Q8TDC3). Kind of assay: Inhibition of BRSK1 at 1 uM in presence of 10 uM ATP by Select Screen kinase assay relative to untreated control. Summed up:
as §3

Assay [9] addresses Tyrosine-protein kinase ITK/TSK (Homo sapiens) (UniProt Q08881). Kind of assay: Inhibition of ITK at 1 uM in presence of 10 uM ATP by Select Screen kinase assay relative to untreated control.
Assay [10] concerns the target Ribosomal protein S6 kinase beta-1 (Homo sapiens, UniProt P23443). Kind of assay: Inhibition of RPS6KB1 at 1 uM in presence of 10 uM ATP by Select Screen kinase assay relative to untreated control.
Assay [11] concerns the target Casein kinase I isoform epsilon (Homo sapiens) (UniProt P49674). Kind of assay: Inhibition of CSNK1E at 1 uM in presence of 10 uM ATP by Select Screen kinase assay relative to untreated control.
Assay [12] addresses Glycogen synthase kinase-3 alpha (Homo sapiens) (UniProt P49840). Kind of assay: Inhibition of GSK3A at 1 uM in presence of 10 uM ATP by Select Screen kinase assay relative to untreated control. The essentials: as §4
Assay [13] deals with 3-phosphoinositide-dependent protein kinase 1 (Homo sapiens) (UniProt O15530). Kind of assay: Inhibition of PDK1 at 1 uM in presence of 10 uM ATP by Select Screen kinase assay relative to untreated control. The essentials: as §1
Assay [14] has as its target Tyrosine-protein kinase ABL1 (Homo sapiens) (UniProt P00519). Kind of assay: Inhibition of ABL1 at 1 uM in presence of 10 uM ATP by Select Screen kinase assay relative to untreated control. The essentials:
as §3

In assay [15] the target is Rho-associated protein kinase 2 (Homo sapiens) (UniProt O75116). Kind of assay: Inhibition of ROCK2 at 1 uM in presence of 10 uM ATP by Select Screen kinase assay relative to untreated control. The essentials: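 Profiling panel of 220 purified kinases (SelectScreen), each compound tested at 1 μM. Read-out is percent inhibition of kinase activity.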
Sequence of Rho-associated protein kinase 2 (Homo sapiens) (O75116 whole entry, looked up): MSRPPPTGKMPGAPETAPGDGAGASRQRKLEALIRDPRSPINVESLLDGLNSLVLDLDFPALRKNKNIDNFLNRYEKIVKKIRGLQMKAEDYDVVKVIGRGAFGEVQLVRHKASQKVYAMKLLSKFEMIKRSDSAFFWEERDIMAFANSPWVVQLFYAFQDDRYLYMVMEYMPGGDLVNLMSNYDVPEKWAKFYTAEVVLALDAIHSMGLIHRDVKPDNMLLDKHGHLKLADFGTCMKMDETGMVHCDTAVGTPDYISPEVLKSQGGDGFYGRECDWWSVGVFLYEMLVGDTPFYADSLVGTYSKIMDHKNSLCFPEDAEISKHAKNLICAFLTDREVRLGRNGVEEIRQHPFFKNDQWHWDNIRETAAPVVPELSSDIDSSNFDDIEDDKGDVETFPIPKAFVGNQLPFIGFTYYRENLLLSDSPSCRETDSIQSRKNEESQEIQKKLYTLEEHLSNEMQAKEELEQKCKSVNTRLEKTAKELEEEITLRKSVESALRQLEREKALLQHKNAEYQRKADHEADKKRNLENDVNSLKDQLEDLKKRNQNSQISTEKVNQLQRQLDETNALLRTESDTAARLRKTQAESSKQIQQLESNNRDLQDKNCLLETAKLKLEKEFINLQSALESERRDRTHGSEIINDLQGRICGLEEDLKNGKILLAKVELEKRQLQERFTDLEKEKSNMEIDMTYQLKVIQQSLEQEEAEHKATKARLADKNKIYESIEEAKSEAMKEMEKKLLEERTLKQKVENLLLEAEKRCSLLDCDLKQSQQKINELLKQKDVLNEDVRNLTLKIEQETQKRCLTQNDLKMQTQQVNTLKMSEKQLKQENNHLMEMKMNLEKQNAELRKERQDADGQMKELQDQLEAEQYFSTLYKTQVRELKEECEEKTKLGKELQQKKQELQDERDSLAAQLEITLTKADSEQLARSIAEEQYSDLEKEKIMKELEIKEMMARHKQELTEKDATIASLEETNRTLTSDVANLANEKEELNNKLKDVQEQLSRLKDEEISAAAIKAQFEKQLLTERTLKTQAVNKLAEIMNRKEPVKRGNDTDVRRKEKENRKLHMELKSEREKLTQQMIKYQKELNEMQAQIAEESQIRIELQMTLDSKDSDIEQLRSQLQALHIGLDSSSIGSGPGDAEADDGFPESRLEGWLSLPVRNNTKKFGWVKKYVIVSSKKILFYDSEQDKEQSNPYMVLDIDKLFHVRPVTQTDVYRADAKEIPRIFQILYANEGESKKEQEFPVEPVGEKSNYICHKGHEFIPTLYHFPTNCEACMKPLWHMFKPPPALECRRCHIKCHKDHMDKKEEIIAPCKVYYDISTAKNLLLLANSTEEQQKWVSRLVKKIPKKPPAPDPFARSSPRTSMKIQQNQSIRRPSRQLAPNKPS
Assay [16] concerns the target Serine/threonine-protein kinase PAK 4 (Homo sapiens) (UniProt O96013). Kind of assay: Inhibition of PAK4 at 1 uM in presence of 10 uM ATP by Select Screen kinase assay relative to untreated control.
The target in assay [17] is Glycogen synthase kinase-3 beta (Homo sapiens) (UniProt P49841). Kind of assay: Inhibition of GSK3B at 1 uM in presence of 10 uM ATP by Select Screen kinase assay relative to untreated control. Summed up:
as §4

The target in assay [18] is Death-associated protein kinase 3 (Homo sapiens) (UniProt O43293). Kind of assay: Inhibition of DAPK3 at 1 uM in presence of 10 uM ATP by Select Screen kinase assay relative to untreated control. Summed up: as §4
In assay [19] the target is Testis-specific serine/threonine-protein kinase 2 (Homo sapiens) (UniProt Q96PF2). Kind of assay: Inhibition of STK22B at 1 uM in presence of 10 uM ATP by Select Screen kinase assay relative to untreated control. Summed up: as §1
Sequence of Testis-specific serine/threonine-protein kinase 2 (Homo sapiens) (Q96PF2 whole entry): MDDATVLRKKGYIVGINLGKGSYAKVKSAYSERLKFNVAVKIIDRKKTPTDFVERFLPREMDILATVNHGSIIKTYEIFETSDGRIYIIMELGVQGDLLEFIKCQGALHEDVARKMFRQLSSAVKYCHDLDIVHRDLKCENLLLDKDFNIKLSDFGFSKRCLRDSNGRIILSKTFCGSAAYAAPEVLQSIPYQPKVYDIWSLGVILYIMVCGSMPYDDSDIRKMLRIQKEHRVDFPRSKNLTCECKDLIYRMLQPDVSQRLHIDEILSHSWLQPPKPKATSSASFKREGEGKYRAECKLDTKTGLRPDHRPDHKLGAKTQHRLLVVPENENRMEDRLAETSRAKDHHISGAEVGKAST
Assay [20] addresses Rho-associated protein kinase 1 (Homo sapiens) (UniProt Q13464). Kind of assay: Inhibition of ROCK1 at 1 uM in presence of 10 uM ATP by Select Screen kinase assay relative to untreated control.
In assay [21] the target is SRSF protein kinase 3 (Homo sapiens) (UniProt Q9UPE1). Kind of assay: Inhibition of STK23 at 1 uM in presence of 10 uM ATP by Select Screen kinase assay relative to untreated control. The essentials:
as §1

Assay [22] addresses Serine/threonine-protein kinase pim-2 (Homo sapiens) (UniProt Q9P1W9). Kind of assay: Inhibition of PIM2 at 1 uM in presence of 10 uM ATP by Select Screen kinase assay relative to untreated control.
The target in assay [23] is Tyrosine-protein kinase ABL2 (Homo sapiens) (UniProt P42684). Kind of assay: Inhibition of ABL2 at 1 uM in presence of 10 uM ATP by Select Screen kinase assay relative to untreated control. Summed up: as §3
For assay [24], the target named is Tyrosine-protein kinase JAK3 (Homo sapiens) (UniProt P52333). Kind of assay: Inhibition of JAK3 at 1 uM in presence of 10 uM ATP by Select Screen kinase assay relative to untreated control. Summed up: as §2
The target in assay [25] is Serine/threonine-protein kinase Sgk2 (Homo sapiens) (UniProt Q9HBY8). Kind of assay: Inhibition of SGK2 at 1 uM in presence of 10 uM ATP by Select Screen kinase assay relative to untreated control. Summed up:
as §1

In assay [26] the target is Dual specificity protein kinase CLK3 (Homo sapiens) (UniProt P49761). Kind of assay: Inhibition of CLK3 at 1 uM in presence of 100 uM ATP by Select Screen kinase assay relative to untreated control. Summed up:
as §4

Assay [27] has as its system Tyrosine-protein kinase ABL1 (Homo sapiens), P00519 [E255K]. Kind of assay: Inhibition of ABL1 E255K mutant at 1 uM in presence of 10 uM ATP by Select Screen kinase assay relative to untreated control. Summed up:
as §3

Sequence of Rho-associated protein kinase 1 (Homo sapiens) (Q13464 2-1354 limits assumed): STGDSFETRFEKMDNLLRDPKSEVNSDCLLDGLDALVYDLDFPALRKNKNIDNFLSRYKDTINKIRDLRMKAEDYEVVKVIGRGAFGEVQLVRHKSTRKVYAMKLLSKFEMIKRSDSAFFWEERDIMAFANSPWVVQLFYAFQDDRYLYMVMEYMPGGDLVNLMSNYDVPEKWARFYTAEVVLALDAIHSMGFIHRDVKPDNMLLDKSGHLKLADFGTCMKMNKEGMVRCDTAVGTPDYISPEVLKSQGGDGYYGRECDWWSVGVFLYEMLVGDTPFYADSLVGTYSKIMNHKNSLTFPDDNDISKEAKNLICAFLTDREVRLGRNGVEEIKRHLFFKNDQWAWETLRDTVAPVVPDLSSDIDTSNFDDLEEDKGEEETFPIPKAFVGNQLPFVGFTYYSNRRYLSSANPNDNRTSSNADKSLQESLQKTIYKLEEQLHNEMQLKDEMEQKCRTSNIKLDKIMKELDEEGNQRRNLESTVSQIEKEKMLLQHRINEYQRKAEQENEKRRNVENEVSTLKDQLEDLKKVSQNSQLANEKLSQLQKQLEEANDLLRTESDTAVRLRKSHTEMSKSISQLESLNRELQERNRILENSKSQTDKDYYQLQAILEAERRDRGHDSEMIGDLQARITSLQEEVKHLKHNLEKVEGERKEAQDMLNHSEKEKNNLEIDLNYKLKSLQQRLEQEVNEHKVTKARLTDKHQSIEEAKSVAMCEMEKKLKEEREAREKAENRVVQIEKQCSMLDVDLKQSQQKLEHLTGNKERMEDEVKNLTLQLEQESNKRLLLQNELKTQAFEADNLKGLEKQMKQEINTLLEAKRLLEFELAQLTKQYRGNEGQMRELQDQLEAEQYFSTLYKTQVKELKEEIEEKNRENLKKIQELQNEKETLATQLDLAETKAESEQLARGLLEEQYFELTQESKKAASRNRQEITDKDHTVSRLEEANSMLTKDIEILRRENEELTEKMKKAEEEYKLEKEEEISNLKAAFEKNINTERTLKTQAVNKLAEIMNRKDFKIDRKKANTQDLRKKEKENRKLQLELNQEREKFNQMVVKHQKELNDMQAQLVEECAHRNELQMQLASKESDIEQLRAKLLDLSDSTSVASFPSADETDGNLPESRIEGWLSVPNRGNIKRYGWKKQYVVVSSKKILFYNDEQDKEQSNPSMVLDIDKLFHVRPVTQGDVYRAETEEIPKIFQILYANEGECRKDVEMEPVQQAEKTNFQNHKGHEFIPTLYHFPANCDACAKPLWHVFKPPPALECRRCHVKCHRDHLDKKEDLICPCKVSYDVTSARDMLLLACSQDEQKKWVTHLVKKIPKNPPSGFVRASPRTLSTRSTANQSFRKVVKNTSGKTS
Sequence of Glycogen synthase kinase-3 beta (Homo sapiens) (P49841 whole entry, looked up): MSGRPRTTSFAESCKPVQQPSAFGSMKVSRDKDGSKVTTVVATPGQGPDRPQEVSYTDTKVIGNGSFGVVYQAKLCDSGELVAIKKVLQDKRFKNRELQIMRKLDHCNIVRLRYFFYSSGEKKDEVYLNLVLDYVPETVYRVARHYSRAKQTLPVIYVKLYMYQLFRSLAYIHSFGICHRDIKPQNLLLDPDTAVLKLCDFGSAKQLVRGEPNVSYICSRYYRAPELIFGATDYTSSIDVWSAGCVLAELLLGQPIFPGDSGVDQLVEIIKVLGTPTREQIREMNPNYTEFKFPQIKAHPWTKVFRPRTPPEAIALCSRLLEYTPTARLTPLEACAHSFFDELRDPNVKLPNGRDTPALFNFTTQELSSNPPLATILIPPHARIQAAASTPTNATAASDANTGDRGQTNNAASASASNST
Sequence of Serine/threonine-protein kinase pim-2 (Homo sapiens) (Q9P1W9 whole entry, looked up): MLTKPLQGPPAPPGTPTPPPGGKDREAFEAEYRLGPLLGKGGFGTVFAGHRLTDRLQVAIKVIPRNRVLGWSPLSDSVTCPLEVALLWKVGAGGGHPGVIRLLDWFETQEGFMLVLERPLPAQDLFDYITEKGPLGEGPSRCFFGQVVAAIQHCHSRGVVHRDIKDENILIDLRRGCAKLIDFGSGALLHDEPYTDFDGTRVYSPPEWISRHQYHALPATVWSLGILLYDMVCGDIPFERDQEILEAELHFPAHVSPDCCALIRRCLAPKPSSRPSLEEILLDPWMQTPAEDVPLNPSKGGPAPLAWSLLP

Regarding `COc1ccccc1N1CCN(c2ncnc3[nH]nc(Br)c23)CC1`, the inhibition stood at 19% in [1]; 16% in [2]; 11% in [3]; 52% in assay [4]; 17% in assay [5]; 74% in [6]. Further, the inhibition in [7] came to 24%; in [8], 29%; in assay [9], 16%; in assay [10], 80%; in [11] it was 23%; in assay [12], 80%. Further, the inhibition in [13] was found to be 12%; in assay [14] it was 12%; in [15], 2%; in [16], 9%; in [17], 67%; in assay [18], 14%. For the same compound, the inhibition in assay [19] is 3%; in [20] it was -2%; in [21], 3%; in [22], -1%; in assay [23], 4%; in assay [24], -1%. Further, the inhibition in assay [25] was 10%; in [26], 32%; in assay [27], 5%.

Take `O=C(NCCCNc1nc(Nc2cccc(NC(=O)N3CCCC3)c2)ncc1I)c1cccs1`: the inhibition in assay [1] was 36%; in [2], 17%; in [3], 10%; in assay [4], 22%; in [5] it was 3%; in assay [6], 30%. The inhibition in [7] amounted to 38%; in assay [8], 75%; in assay [9], 56%; in assay [10], 29%; in [12], 69%; in assay [13], 89%. In addition, the inhibition in assay [14] turned out to be 37%; in assay [15] it was 72%; in assay [16], 42%; in assay [17] it was 69%; in assay [18], 13%; in [19], 2%. For the same compound, the inhibition in assay [20] was determined as 48%; in assay [21], 6%; in [22], 1%; in assay [23] it was 37%; in assay [24], 89%; in assay [25] it was 25%. The figures for the inhibition in assay [26] and in assay [27] were 8% and 26%, respectively.

Take `Cc1n[nH]c2ccc(-c3cncc(OC[C@@H](N)Cc4c[nH]c5ccccc45)c3)cc12`: the inhibition in [11] was found to be 42%.
